Experiments:
SARS-CoV-2 [1] = experiment: Antiviral activity against SARS-CoV-2 infected in African green monkey Vero E6 cells assessed as inhibition of viral entry cells preincubated with compound for 1 hr followed by viral infection for 1 hr and later washed with PBS followed by re-incubated with compound for 24 hrs; assay type: functional, organism-based, Severe acute respiratory syndrome coronavirus 2
[2] = biological target: Replicase polyprotein 1ab (Severe acute respiratory syndrome coronavirus 2) (UniProt P0DTD1); experiment: Inhibition of SARS-CoV-2 3CLpro using TVLQ-AMC probe as substrate at 10 uM preincubated with enzyme for 5 mins followed by substrate addition and measured after 3 hrs for every 15 mins for 1 hr by FRET assay; conditions: time 245.0 min
Outline: (§1)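 3CLpro (0.4 µM final) preincubated 5 min at room temperature with compound in Tris-HCl pH 7.3, 1 mM EDTA. TVLQ-AMC added to 40 µM final. Fluorescence (ex 364/em 440 nm) read every 15 min for 1 h and at 3 h, in triplicate. Values normalized to the mean 3 h no-inhibitor control set as 100.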

SARS-CoV-2 [3] = experiment: Antiviral activity against SARS-CoV-2 infected in African green monkey Vero E6 cells assessed as inhibition of viral spread cells preincubated with compound for 1 hr followed by viral infection for 1 hr and later washed with PBS followed by re-incubated with compound for 48 hrs; assay type: functional, organism-based, Severe acute respiratory syndrome coronavirus 2
Vero C1008 [4] = experiment: Cytotoxicity against African green monkey Vero E6 cells assessed as effect on nuclei count; assay type: cell-based; conditions: chlorocebus sabaeus
[5] = biological target: Replicase polyprotein 1ab (Severe acute respiratory syndrome coronavirus 2) (UniProt P0DTD1); experiment: Inhibition of SARS-CoV-2 3CLpro using TVLQ-AMC probe as substrate at 50 uM preincubated with enzyme for 5 mins followed by substrate addition and measured after 3 hrs for every 15 mins for 1 hr by FRET assay; conditions: time 245.0 min; outline: as §1
Vero C1008 [6] = experiment: Cytotoxicity against African green monkey Vero E6 cells assessed as reduction in cell survival at 50 uM; assay type: cell-based; conditions: chlorocebus sabaeus, vero c1008, 50 µM
[7] = Severe acute respiratory syndrome coronavirus 2, Vero C1008

Molecule | IC50 (SARS-CoV-2 [1]; [7]) [µM] | inhibition [2] [%] | IC50 (SARS-CoV-2 [3]; [7]) [µM] | Activity (Vero C1008 [4]) | inhibition [5] [%] | Activity (Vero C1008 [6]) | IC50 (SARS-CoV-2 [1]; vero e6) [µM] | IC50 (SARS-CoV-2 [3]; vero e6) [µM]
Cc1ccc2c(c1)C(=O)N([C@H](Cc1ccccc1)C(=O)N[C@@H](Cc1ccccc1)[C@@H](O)CN1CCN(C[C@H](O)[C@H](Cc3ccccc3)NC(=O)[C@@H](Cc3ccccc3)N3C(=O)c4ccc(C)cc4C3=O)CC1)C2=O | 10.9 | 5 | 14.7 | Non-Toxic | 12 | – | – | –
CC(C)(C)OC(=O)NC(Cc1ccccc1)C(=O)N[C@@H](Cc1ccccc1)[C@@H](O)CN1CCN(Cc2ccc(C(F)(F)F)cc2)CC1 (some centres undefined) | – | 5 | 12.5 | Non-Toxic | 12 | – | – | –
IVERMECTIN [listing 1 of 2 here] | – | 85 | – | – | 90 | – | – | –
IVERMECTIN [listing 2 of 2 here] | – | – | – | – | – | Toxic | 2.7 | 6.02
CC(C)(C)OC(=O)N[C@@H](Cc1ccccc1)[C@@H](O)CN1CCC(N2CCCCC2)CC1 | 6.33 | 5 | 10.1 | Non-Toxic | 12 | – | – | –
